Active and inactive are the calls of the source. No cut-off for these calls is given here.
Key:
Mus musculus [1] = assay: In vivo inhibition of HDAC6 in scopolamine-treated 3xTg-AD transgenic mouse brain hippocampal CA1 region assessed as increase in acetyl-alpha-tubulin level at 50 mg/kg, po administered daily for 3 months by immunohistochemical analysis; format: functional, organism-based
In short: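 Female 3xTg-AD mice, standard diet to 6 months of age, then 50 mg/kg orally once daily for three months; memantine 30 mg/kg in water as comparator. Brains removed and hippocampal CA1 sections immunostained for acetyl-α-tubulin and phospho-tau Ser396 and Ser404. Mean ± STD; one-way ANOVA.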

Mus musculus [2] = assay: In vivo inhibition of HDAC6 in scopolamine-treated 3xTg-AD transgenic mouse brain hippocampal CA1 region assessed as increase in acetyl-alpha-tubulin level at 50 mg/kg, po by Western blot analysis; format: functional, organism-based
In short: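 Female 3xTg-AD mice, fed standard diet to 6 months of age, then dosed orally at 50 or 100 mg/kg once daily for three months. Brains removed; hippocampal tissue lysates immunoblotted for acetyl-α-tubulin and phospho-tau Ser396 and Ser404. Mean ± STD; one-way ANOVA.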

[3] = target: T1, Protein deacetylase HDAC6 (Homo sapiens) (UniProt Q9UBN7); assay: Inhibition of HDAC6 in human SH-SY5Y cells transfected with pCAX FLAG APP and pRK5-EGFP-Tau P301L plasmids assessed as suppression of phosphorylated tau P301L mutant-induced apoptosis by measuring accumulation at sub-G1 phase at 1 uM after 24 hrs by propidium iodide staining-based flow cytometry (reference value: 22.01%); format: cell-based; parameters: scale not given: the % may be the effect or the level left
T1 sequence (whole entry): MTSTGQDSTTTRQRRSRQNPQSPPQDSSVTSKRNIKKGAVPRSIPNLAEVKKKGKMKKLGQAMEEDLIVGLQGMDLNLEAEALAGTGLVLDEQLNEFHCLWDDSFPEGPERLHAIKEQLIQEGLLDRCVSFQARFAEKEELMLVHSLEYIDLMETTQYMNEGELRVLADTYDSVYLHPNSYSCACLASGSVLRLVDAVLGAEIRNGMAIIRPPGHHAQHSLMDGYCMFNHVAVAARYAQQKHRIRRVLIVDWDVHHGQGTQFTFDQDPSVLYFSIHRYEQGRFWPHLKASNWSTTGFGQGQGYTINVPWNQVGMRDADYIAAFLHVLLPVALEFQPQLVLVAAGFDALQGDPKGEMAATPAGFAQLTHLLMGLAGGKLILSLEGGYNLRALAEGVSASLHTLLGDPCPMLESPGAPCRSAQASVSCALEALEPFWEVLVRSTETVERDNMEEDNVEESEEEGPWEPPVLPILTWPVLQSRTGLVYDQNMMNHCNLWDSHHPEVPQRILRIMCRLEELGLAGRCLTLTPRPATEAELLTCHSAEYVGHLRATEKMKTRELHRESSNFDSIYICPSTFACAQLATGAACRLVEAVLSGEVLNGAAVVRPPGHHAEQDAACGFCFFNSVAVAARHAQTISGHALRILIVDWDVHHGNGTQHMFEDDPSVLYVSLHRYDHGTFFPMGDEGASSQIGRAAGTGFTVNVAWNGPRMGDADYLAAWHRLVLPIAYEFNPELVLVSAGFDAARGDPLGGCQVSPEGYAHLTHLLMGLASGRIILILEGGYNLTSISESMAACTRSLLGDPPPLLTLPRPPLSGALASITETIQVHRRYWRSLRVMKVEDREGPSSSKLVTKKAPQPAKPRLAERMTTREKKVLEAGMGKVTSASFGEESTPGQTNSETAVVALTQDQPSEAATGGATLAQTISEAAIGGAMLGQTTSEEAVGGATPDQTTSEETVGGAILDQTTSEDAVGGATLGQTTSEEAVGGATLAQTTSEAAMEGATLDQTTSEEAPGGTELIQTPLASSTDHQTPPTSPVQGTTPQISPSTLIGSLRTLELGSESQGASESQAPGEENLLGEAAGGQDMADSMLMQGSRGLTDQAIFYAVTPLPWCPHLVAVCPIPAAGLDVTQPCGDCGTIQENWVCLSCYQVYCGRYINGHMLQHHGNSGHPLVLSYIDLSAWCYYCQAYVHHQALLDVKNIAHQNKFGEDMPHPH

[4] = target: T1, Protein deacetylase HDAC6 (Homo sapiens); assay: Inhibition of HDAC6 in human SH-SY5Y cells transfected with pCAX FLAG APP and pRK5-EGFP-Tau P301L plasmids assessed as increase in polyubiquitinated protein level at 0.01 to 1 uM after 24 hrs by immunoblot analysis; format: cell-based
In short: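 SH-SY5Y cells transfected 24 h with APP695/Tau P301L plasmids, then treated; whole lysates immunoblotted for polyubiquitin complexes.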

[5] = Ratio of drug level in brain to plasma in Sprague-Dawley rat at 50 mg/kg, po after 3 hrs; format: ADME, organism-based; settings: read-out: BPR
Mus musculus [6] = assay: In vivo inhibition of HDAC6 in 3xTg-AD transgenic mouse brain hippocampal CA1 region assessed as downregulation of […] expression of beta-amyloid at 50 mg/kg, po administered daily for 3 months by immunohistochemical analysis; format: functional, organism-based
[7] = target: T1, Protein deacetylase HDAC6 (Homo sapiens); assay: Inhibition of HDAC6 in human SH-SY5Y cells transfected with pCAX FLAG APP and pRK5-EGFP-Tau P301L plasmids assessed as increase in HSP90 acetylation at 1 uM after 24 hrs by coimmunoprecipitation analysis; format: cell-based
In short: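 SH-SY5Y and Neuro-2a cells cotransfected 24 h with APP695/Tau P301L plasmids, treated 24 h at 1 µM (ACY-1215 reference). 30 µg lysate immunoprecipitated overnight at 4 °C with anti-HDAC6 or anti-acetyl-lysine antibodies plus protein A/G beads, run on 8% SDS-PAGE, probed for Hsp90; Hsp70 by immunoblot. Three independent experiments.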

COc1ccc(C(=O)c2ccc3c(ccn3Cc3ccc(C(=O)NO)cc3)c2)cc1
inhibition (Mus musculus [1]): Active
inhibition (Mus musculus [2]): Active
Activity [3]: 11.5%
inhibition [4]: Active
Kp at 3 h [5]: 0.86
inhibition (Mus musculus [6]): Active
inhibition [7]: Active

Reference: ChEMBL document CHEMBL4196108, “5-Aroylindoles Act as Selective Histone Deacetylase 6 Inhibitors Ameliorating Alzheimer's Disease Phenotypes” (J Med Chem, 2018)
